Experimental data collected from several papers.
Each line is one published result; the experiments were not run side by side.
Target: Protein kinase C alpha type (PRKCA, Homo sapiens, UniProt P17252)

Cc1sc(C(=O)NC2COC2)cc1-n1cc(NC(=O)Nc2c(F)cccc2Cl)cn1 — remaining activity (enzyme activity; inhibitor; 10 µM): 95.9%
CCCOc1ccc(OC)c(F)c1C(=O)c1ccc(C(=O)N[C@@H]2CNC[C@H]2NC(=O)c2ccc3[nH]ncc3c2)cc1 — remaining activity (enzyme activity; inhibitor; 10 µM): 92%
CCCS(=O)(=O)Nc1ccc(F)c(C(=O)c2c[nH]c3ncc(-c4ccc(Cl)cc4)cc23)c1F — inhibition (enzyme activity; inhibitor; 1 µM): < 10%
CC(C)(O)[C@H]1CC[C@H](Nc2ccc3ncc(-c4cccc(C(F)(F)F)c4)n3n2)CC1 — remaining activity (enzyme activity; inhibitor; 1 µM): 69.5%
Cn1c(=O)n(-c2ccc(C(C)(C)C#N)cc2)c2c3cc(-c4cnc5ccccc5c4)ccc3ncc21 — remaining activity (enzyme activity; inhibitor; 10 µM): 87%
COc1cc(Nc2cnc(C#N)c(O[C@H](C)CN(C)C)n2)ncc1-c1cnn(C)c1 — remaining activity (enzyme activity; inhibitor; radiometric; 10 µM): 102%
CC/C(=N\NC(=O)NCc1cccc(O)c1)c1ccc(O)c(C)c1O — inhibition (enzyme activity; inhibitor; 0.1 µM): 2.6%
FC(F)(F)Oc1cccc(-c2cnc3ccc(-c4ccncc4)nn23)c1 — activity vs control (enzyme activity; inhibitor; radiometric; 1 µM): 96%
Cc1cc(NC(=O)c2cccc3cc(-c4cccc5[nH]nc(N)c45)ccc23)ccc1F — activity vs control (enzyme activity; inhibitor; 0.1 µM): 95%
CCN(CC)CCNC(=O)c1c(C)[nH]c(/C=C2\C(=O)Nc3ccc(F)cc32)c1C — inhibition (enzyme activity; inhibitor; 10 µM): 11%
O=C1Nc2ccc(Cl)cc2C1=Cc1cc(Cl)c(O)c(Cl)c1 — remaining signal (cell-free assay; 0.5 µM): 105%
Cc1ccc(C(=O)NCc2ccsc2)cc1C#Cc1cn(C(C)C)c2ncnc(N)c12 — activity vs control (enzyme activity; inhibitor; 1 µM): 92%
Oc1cccc(-c2nc(N3CCOCC3)c3oc4ncccc4c3n2)c1 — remaining activity (enzyme activity; inhibitor; 10 µM): 93%
O=C1NC(=O)c2cc(Nc3ccc(F)cc3)c(Nc3ccc(F)cc3)cc21 — remaining signal (cell-free assay; 0.5 µM): 99.3%
COc1cc2ncnc(Nc3ccc(Oc4ccccc4)cc3C)c2cc1OC — inhibition (enzyme activity; inhibitor; 1 µM): 6%
CCN(CC)CCNC(=O)c1c(C)[nH]c(/C=C2\C(=O)Nc3ccc(F)cc32)c1C — remaining activity (enzyme activity; inhibitor; 1 µM): 102%
CC(C)(C)c1nc2c(s1)c1nc(N)ncc1c1ccc(NS(=O)(=O)c3c(F)cccc3F)c(F)c12 — remaining activity (enzyme activity; inhibitor; radiometric; 1 µM): 107%
Cc1[nH]c(/C=C2\C(=O)Nc3ccc(F)cc32)c(C)c1C(=O)N[C@H]1CCN(C(=O)N(C)C)C1 — remaining activity (enzyme activity; inhibitor; 0.1 µM): 108%
CC(C)c1ccc(NC(=O)c2cccs2)c(-c2nc3ccccc3[nH]c2=O)c1 — activity vs control (enzyme activity; inhibitor; 1 µM): 100%
N#CCCc1ccc2c(c1)-c1[nH]c3ccc([N+](=O)[O-])cc3c1CC(=O)N2 — remaining signal (cell-free assay; 0.5 µM): 80.9%
CS(=O)(=O)Nc1cccc(-c2csc(NC(=O)CSc3nc4nccnc4c(=O)n3CCc3ccccc3)n2)c1 — inhibition (enzyme activity; inhibitor; 10 µM): 1%
CN1CC(Oc2cnc(C#N)cc2-c2ccn3nc(NC(=O)C4CC4)cc3c2)C1 — inhibition (enzyme activity; inhibitor; 1 µM): 2%
